Measurements of several laboratories.
Compare with care: the assays were run in different laboratories.
Target: Myosin light chain kinase, smooth muscle (MYLK, Homo sapiens, UniProt Q15746)

SMILES | test | setting | endpoint | value
Nc1nc(Nc2ccccc2)sc1C(=O)c1c(F)cccc1F | enzyme activity, inhibitor | 10 µM | remaining activity | 29%
COc1cc(Cl)c(C(=O)N[C@@H](CN[C@H]2CC[C@@H](N)CC2)Cc2ccc(C#N)cc2)cc1-c1ccc(CN[C@H](C)c2ccc(C)cc2)o1 | enzyme activity, inhibitor | 1 µM | remaining activity | 95%
Cn1cncc1C1=CN(c2ncnc3[nH]cnc23)CCS1 | enzyme activity, inhibitor, radiometric | 50 nM | inhibition | 18.2%
Nc1ncnc2occ(-c3ccc(NC(=O)Nc4cc(C(F)(F)F)ccc4F)cc3)c12 | enzyme activity, inhibitor | 20 µM | remaining activity | 42%
Oc1ccc(-c2nc(-c3ccncc3)c(-c3ccc(F)cc3)[nH]2)cc1 | cell-free assay | 0.5 µM | remaining signal | 106%
COc1cc(Nc2cnc(C#N)c(O[C@H](C)CN(C)C)n2)ncc1-c1cnn(C)c1 | enzyme activity, inhibitor, radiometric | 10 µM | remaining activity | 103%
O=C1Nc2ccc(Cl)cc2C1=Cc1cc(Cl)c(O)c(Cl)c1 | cell-free assay | 0.5 µM | remaining signal | 62.3%
COc1ccc2c(c1)O[C@@H](c1ccc(OC)c(OC)c1)C[C@H]2NC(=O)C1(c2ccc3c(c2)OC(F)(F)O3)CC1 | cell-free assay, competition with immobilised ligand | 1 µM | remaining binding | 85%
CC(C)(O)[C@H]1CC[C@H](Nc2ccc3ncc(-c4cccc(C(F)(F)F)c4)n3n2)CC1 | enzyme activity, inhibitor | 1 µM | remaining activity | 99.8%
O=C1NC(=O)c2cc(Nc3ccc(F)cc3)c(Nc3ccc(F)cc3)cc21 | cell-free assay | 0.5 µM | remaining signal | 100%
Cn1cnc(Br)c1C1=CN(c2ncnc3[nH]cnc23)CCS1 | enzyme activity, inhibitor, radiometric | 50 nM | inhibition | 33.5%
CC(=O)Nc1c(C(C)=O)c(=O)n(C)c2nc(-c3ccc(Cl)cc3Cl)c(-c3ccc(Cl)cc3)cc12 | cell-free assay, competition with immobilised ligand | 1 µM | remaining binding | 100%
O=C1c2ccccc2-c2n[nH]c3cccc1c23 | enzyme activity, inhibitor | 0.5 µM | activity vs control | 48%
CC(C)(C)c1nc2c(s1)c1nc(N)ncc1c1ccc(NS(=O)(=O)c3c(F)cccc3F)c(F)c12 | enzyme activity, inhibitor, radiometric | 1 µM | remaining activity | 87%
CO[C@H]1CC[C@H](CNc2ccc(S(=O)(=O)NC(=O)c3ccc(N4CCN(CC5=C(c6ccc(Cl)cc6)CC(C)(C)CC5)CC4)cc3Oc3cnc4[nH]ccc4c3)cc2[N+](=O)[O-])CC1 | cell-free assay, competition with immobilised ligand | 1 µM | remaining binding | 50%
C[C@@H]1CCN(c2nccc(-c3cnn4ncccc34)n2)C1 | binding | 1 µM | remaining binding | 92%
O=C(N1CCS(=O)(=O)CC1)N1C[C@H](c2ccc(OC(F)(F)F)cc2)C[C@H](c2nc(C3CC3)no2)C1 | cell-free assay, competition with immobilised ligand | 1 µM | remaining binding | 100%
Cn1c2c(Cl)c(Cl)ccc2c2cc[nH]c(=O)c21 | thermal stability, DSF | 10 µM | ΔTm | 2.4 °C
Cc1c(NC(=O)c2cc(C(N)=O)nc3cc(F)ccc23)c(C(F)(F)F)nn1Cc1ccc(C#N)cc1 | binding, competition with immobilised ligand | 1 µM | remaining binding | 65%
CN1CC(Oc2cnc(C#N)cc2-c2ccn3nc(NC(=O)C4CC4)cc3c2)C1 | enzyme activity, inhibitor | 1 µM | inhibition | -19%
O=C(Nc1cnn(-c2csc(C(=O)NC3COC3)c2)c1)Nc1c(F)cccc1Cl | enzyme activity, inhibitor | 5 µM | remaining activity | 95.9%
COc1cc(/C=C/C(=O)CC(=O)/C=C/c2ccc(O)c(OC)c2)ccc1O | enzyme activity, inhibitor | 1 µM | activity vs control | 70%
C[C@H](c1ccc(F)cc1)N(Cc1cccc(C(=O)O)c1)C(=O)c1cnc2ccccc2c1 | cell-free assay, competition with immobilised ligand | 1 µM | remaining binding | 76%
O=C(Nc1cnn(-c2csc(C(=O)NC3COC3)c2)c1)Nc1ccccc1Cl | enzyme activity, inhibitor | 5 µM | remaining activity | 97.5%
O=C(Nc1ccc(Oc2ccc(F)cc2)cc1)N1CCc2ncccc2[C@H]1c1ccc(F)cc1 | cell-free assay, competition with immobilised ligand | 1 µM | remaining binding | 100%
FC(F)c1nc2ccccc2n1-c1nc(N2CCOCC2)nc(N2CCOCC2)n1 | enzyme activity, inhibitor | 10 µM | remaining activity | 91%
